Assays:
Glutamate NMDA receptor = assay: Binding affinity at TCP site of NMDA receptor was determined in rat brain homogenate by [3H]TCP displacement.; format: tissue-based
Mus musculus [1] = assay: NMDA antagonistic activity was evaluated […] in cultured mouse cortical neurons by patch clamp recordings designed to measure open state binding to NMDA receptor-ionophore complex; format: functional
[2] = LogD value of the compound; format: physicochemical; conditions: octanol/water
Method in brief: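 LogD is the partition coefficient between octanol and pH 7.4 buffer. It was measured instrumentally by an outside laboratory.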

Mus musculus [3] = assay: NMDA antagonistic activity was evaluated […] in cultured mouse cortical neurons by patch clamp recordings designed to measure closed state binding to NMDA receptor-ionophore complex at 100 uM; format: functional
Method in brief: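 Value is the percent inhibition of NMDA-induced current at 100 μM, under closed-channel conditions in mouse cortical neuronal cultures.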

Mus musculus [4] = assay: NMDA antagonistic activity was evaluated […] in cultured mouse cortical neurons by patch clamp recordings designed to measure closed state binding to NMDA receptor-ionophore complex; format: functional
Mus musculus [5] = organism: Mus musculus; assay: (§1) Ratio of IC50 value for closed channel binding to that of open channel binding.; format: functional
[6] = target: Glutamate NMDA receptor (Rattus norvegicus) (UniProt P35439+Q00959+Q00960+Q00961+Q62645+Q8VHN2+Q9R1M7); assay: Compound at 10 uM was tested for the inhibition of radioligand [3H]TCP binding to TCP site of NMDA receptor in rat brain homogenate; format: tissue-based
Mus musculus [7] = organism: Mus musculus; assay: Inhibitory concentration against NMDA-induced cell death in cultured mouse cortical neurons; format: functional
Rattus norvegicus = assay: In vivo anti-ischemic activity was evaluated in a rat middle cerebral artery occlusion/ reperfusion model of focal ischemia at a dose of 6 mg/kg/h for 6.5 hr (iv, infusion); format: functional
Method in brief: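 Rats underwent middle cerebral artery occlusion followed by reperfusion (focal ischemia). The drug was given by continuous intravenous infusion. The read-out was reduction in infarct volume (n = 15).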

[8] = as §1; format: functional

CCOC1(OCC)C2c3ccccc3C([n+]3ccccc32)C1(C)C.[Cl-] (stereo not drawn)
Ki (Glutamate NMDA receptor): 5.3 nM
IC50 (Mus musculus [1]): 260 nM
logD [2]: -4.08
Inhibition (Mus musculus [3]): -8.5%
IC50 (Mus musculus [4]): > 100000 nM
Ratio (Mus musculus [5]): >384

c1ccc2c(c1)C1CC(c3ccncc3)(c3ccncc3)C2c2cccc[n+]21 (stereo not drawn)
inhibition [6]: 54%

c1csc(C2(c3cccs3)CC3c4ccccc4C2c2cccc[n+]23)c1 (stereo not drawn)
Ki (Glutamate NMDA receptor): 2.1 nM
IC50 (Mus musculus [7]): 23 nM

COc1ccc(C2(c3ccc(OC)cc3)CC3c4ccccc4C2c2cccc[n+]23)cc1 (stereo not drawn)
Ki (Glutamate NMDA receptor): 28100 nM

c1ccc2c(c1)C1CC(c3ccsc3)(c3ccsc3)C2c2cccc[n+]21 (stereo not drawn)
Ki (Glutamate NMDA receptor): 1.8 nM
IC50 (Mus musculus [7]): 45 nM

C[C@]12N[C@H](Cc3ccccc31)c1ccccc12 [DIZOCILPINE]
IC50 (Mus musculus [1]): 100 nM
logD ([2]; read-out: logD): 1.79
IC50 (Mus musculus [7]): 67 nM
IC50 (Mus musculus [4]): 5800 nM

COc1cccc(C2(c3cccc(OC)c3)CC3c4ccccc4C2c2cccc[n+]23)c1 (stereo not drawn)
Ki (Glutamate NMDA receptor): 41 nM

Brc1ccc(C2(c3ccc(Br)cc3)CC3c4ccccc4C2c2cccc[n+]23)cc1 (stereo not drawn)
inhibition [6]: 22%

Fc1ccc(C2(c3ccc(F)cc3)CC3c4ccccc4C2c2cccc[n+]23)cc1 (stereo not drawn)
Ki (Glutamate NMDA receptor): 2210 nM

[Cl-].c1ccc2c(c1)C1CC(c3ccoc3)(c3ccoc3)C2c2cccc[n+]21 (stereo not drawn)
Ki (Glutamate NMDA receptor): 1.8 nM
IC50 (Mus musculus [1]): 140 nM
logD ([2]; read-out: logD): -3.41
IC50 (Mus musculus [7]): 39 nM
Inhibition (Mus musculus [3]): 12%
IC50 (Mus musculus [4]): > 100000 nM
inhibition in vivo at 6 mg/kg/h (Rattus norvegicus): 50%
Ratio (Mus musculus [5]): >700

c1ccc2c(c1)C1CC(c3ncc[nH]3)(c3ncc[nH]3)C2c2cccc[n+]21 (stereo not drawn)
Ki (Glutamate NMDA receptor): 1670 nM

c1ccc2c(c1)C1CC(c3nccs3)(c3nccs3)C2c2cccc[n+]21 (stereo not drawn)
Ki (Glutamate NMDA receptor): 17 nM

c1ccc2c(c1)C1CC(c3cocn3)(c3cocn3)C2c2cccc[n+]21 (stereo not drawn)
Ki (Glutamate NMDA receptor): 93 nM

c1ccc(C2(N3CCCCC3)CCCCC2)cc1 [PHENCYCLIDINE]
IC50 (Mus musculus [1]): 270 nM
Ratio [8]: 51
logD ([2]; read-out: logD): 1.76
IC50 (Mus musculus [4]): 13900 nM

Clc1ccc(C2(c3ccc(Cl)cc3)CC3c4ccccc4C2c2cccc[n+]23)cc1 (stereo not drawn)
inhibition [6]: 45%

c1cncc(C2(c3cccnc3)CC3c4ccccc4C2c2cccc[n+]23)c1 (stereo not drawn)
Ki (Glutamate NMDA receptor): 2270 nM

c1coc(C2(c3ccco3)CC3c4ccccc4C2c2cccc[n+]23)c1 (stereo not drawn)
Ki (Glutamate NMDA receptor): 1.9 nM
IC50 (Mus musculus [7]): 36 nM

c1ccc2c(c1)C1CC(c3cncs3)(c3cncs3)C2c2cccc[n+]21 (stereo not drawn)
Ki (Glutamate NMDA receptor): 120 nM

c1ccc(C2(c3ccccc3)CC3c4ccccc4C2c2cccc[n+]23)cc1 (stereo not drawn)
Ki (Glutamate NMDA receptor): 8.2 nM
IC50 (Mus musculus [7]): 197 nM

Clc1cccc(C2(c3cccc(Cl)c3)CC3c4ccccc4C2c2cccc[n+]23)c1 (stereo not drawn)
Ki (Glutamate NMDA receptor): 104 nM

Brc1cccc(C2(c3cccc(Br)c3)CC3c4ccccc4C2c2cccc[n+]23)c1 (stereo not drawn)
Ki (Glutamate NMDA receptor): 185 nM

c1ccc2c(c1)C1CC(c3cc[nH]n3)(c3cc[nH]n3)C2c2cccc[n+]21 (stereo not drawn)
Ki (Glutamate NMDA receptor): 13 nM
IC50 (Mus musculus [7]): 271 nM

c1ccc2c(c1)C1CC(c3cc[nH]c3)(c3cc[nH]c3)C2c2cccc[n+]21 (stereo not drawn)
Ki (Glutamate NMDA receptor): 3.1 nM
IC50 (Mus musculus [7]): 30 nM

c1ccc(C2(c3ccccn3)CC3c4ccccc4C2c2cccc[n+]23)nc1 (stereo not drawn)
Ki (Glutamate NMDA receptor): 8.4 nM
